Experimental data from different studies.
Protocols differ between the studies behind these lines.
Cell line: MOLM-13
Observed: cell growth or viability

c1cc(N2CCCC2)ccc1-c1cc2ncc(OCC3CCNCC3)nc2cc1-c1ccc(N2CCCC2)cc1 — EC50 (XTT; 7 days): 1.7 µM
Cc1n[nH]c2ccc3nc(-c4ccc(C(=O)NCCN(C)C)cc4F)c4c(c3c12)CCCC4 — GI50 (72 h): 0.047 µM
COc1ccc2/c(=N/c3ccccc3NC(=O)[C@@H](N)C(C)(C)C)cc(-c3ccc4c(c3)OCCO4)oc2c1 — inhibition (CCK-8; 1 µM): 2.86%
Cc1n[nH]c2ccc3nc(-c4ccc(C(=O)NCCN(C)C)cc4)c4c(c3c12)CCCC4 — GI50 (72 h): 0.054 µM
C[C@H](N)C(=O)Nc1ccccc1/N=c1\cc(-c2ccc3c(c2)OCCO3)oc2c(N)cccc12 — inhibition (CCK-8; 1 µM): 3.7%
Cc1cc2c(C(=O)O)cccc2n1-c1nc2c(c(NCc3ccccc3)n1)CCCN2 — IC50 (72 h): 0.4 µM
O=C(Nc1ccccc1/N=c1\cc(-c2ccc3c(c2)OCCO3)oc2cc(F)ccc12)N1CCOCC1 — inhibition (CCK-8; 1 µM): 2.91%
CC1(C)CCC(CN2CCN(c3ccc(C(=O)NS(=O)(=O)c4ccc(NCC5CCOCC5)c([N+](=O)[O-])c4)c(Oc4cnc5[nH]ccc5c4)c3)CC2)=C(c2ccc(Cl)cc2)C1 — GI50: 0.01 µM
CONC(=O)c1cccc2c1cc(C)n2-c1nc2c(c(NCc3ccccc3)n1)CCCN2 — IC50 (72 h): 1.4 µM
c1cc(N2CCC(N3CCOCC3)CC2)ccc1Nc1ccc2ncc(OCC3CCNCC3)nc2c1 — EC50 (XTT; 7 days): > 30 µM
CC(C)(C)c1cc(NC(=O)Nc2ccc(-c3cn4c(n3)sc3cc(OCCN5CCOCC5)ccc34)cc2)no1 — GI50 (72 h): 0.009 µM
c1cc(N2CCCCC2)ccc1Nc1cc2ncc(OCC3CCNCC3)nc2cc1-c1ccc(N2CCCCC2)cc1 — EC50 (XTT; 7 days): 2.8 µM
CS(=O)(=O)NCCC(=O)Nc1ccccc1/N=c1\cc(-c2ccc3nc(N)oc3c2)oc2ccccc12 — inhibition (CCK-8; 1 µM): 8.5%
Nc1cccc(-c2ccc3ncc(OCC4CCNCC4)nc3c2)c1 — EC50 (XTT; 7 days): 28.3 µM
CN(C)CCNC(=O)c1ccc(-c2nc3ccc4[nH]ncc4c3c3c2CCCC3)c(F)c1 — GI50 (72 h): 0.262 µM
